Results on one compound are retold here after ChEMBL document CHEMBL5154715, “Phenolic Lipids Derived from Cashew Nut Shell Liquid to Treat Metabolic Diseases” (J Med Chem, 2022).

Active and inactive are the calls of the source. No cut-off for these calls is given here.

This assay concerns the target T1, Peroxisome proliferator-activated receptor alpha (Mus musculus) (UniProt P23204).
T1 sequence (whole entry): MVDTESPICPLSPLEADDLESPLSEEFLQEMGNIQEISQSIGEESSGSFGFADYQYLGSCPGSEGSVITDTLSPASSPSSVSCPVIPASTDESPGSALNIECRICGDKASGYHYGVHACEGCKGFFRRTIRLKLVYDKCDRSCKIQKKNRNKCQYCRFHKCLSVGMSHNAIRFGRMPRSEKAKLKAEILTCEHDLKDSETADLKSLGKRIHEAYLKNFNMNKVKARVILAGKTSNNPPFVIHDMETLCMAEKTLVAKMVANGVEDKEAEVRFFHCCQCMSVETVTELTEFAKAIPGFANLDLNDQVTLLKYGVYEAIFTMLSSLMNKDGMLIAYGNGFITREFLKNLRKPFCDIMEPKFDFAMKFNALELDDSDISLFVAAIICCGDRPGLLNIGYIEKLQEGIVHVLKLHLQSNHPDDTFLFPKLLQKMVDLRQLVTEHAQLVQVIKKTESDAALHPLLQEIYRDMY
Put plainly: Agonist activity at human PPARalpha in mouse hepatocytes assessed as induction of cd36 mRNA expression at 50 uM incubated for 16 hrs by quantitative real-time PCR analysis. It counts as cell-based. The settings on record: Hepatocyte, filed as agonist. In short, it runs like this: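 Collagenase-perfused mouse primary hepatocytes from WT mice, plated 2 h in attachment medium, overnight in M199 with 5% charcoal-stripped FBS and 1 nM insulin. Treated next day in serum-free M199 with 50 μM compound for 16 h. RNA qPCR (SYBR Green), comparative Ct method.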

Regarding `CCCCCCCCCCCCCCCc1cccc(OC(C)(C)C(=O)O)c1`, the result was Active.
